The source made the active and inactive calls. The rule behind the calls is not given here.

Common to all, as to format: functional, cell-based
For assay [1], the target named is T1, Adenosine receptor A1 (Homo sapiens) (UniProt P30542).
T1 sequence (whole entry): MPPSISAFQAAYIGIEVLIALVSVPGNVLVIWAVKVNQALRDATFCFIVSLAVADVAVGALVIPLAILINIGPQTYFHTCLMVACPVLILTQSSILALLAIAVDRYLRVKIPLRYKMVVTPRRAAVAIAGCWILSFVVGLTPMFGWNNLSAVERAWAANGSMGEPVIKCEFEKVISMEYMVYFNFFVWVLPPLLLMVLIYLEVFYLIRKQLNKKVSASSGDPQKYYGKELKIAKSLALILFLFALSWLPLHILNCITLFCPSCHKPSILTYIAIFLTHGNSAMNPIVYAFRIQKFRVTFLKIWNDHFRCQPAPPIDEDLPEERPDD
As to the kind of experiment: Agonist activity at human A1 receptor expressed in CHO cells assessed as enhancement of R-PIA mediated ERK1/2 phosphorylation at 3 uM after 5 mins by Alpha-Screen assay. The essentials: (§1)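 Flp-In CHO cells stably expressing human A1R, 30000/well, serum-starved overnight, then 1 U/mL ADA for 30 min. Test compound (3 or 10 μM) added 5 min before an EC50 concentration of R-PIA (determined same day), then a further 5 min at 37 °C. pERK1/2 read by SureFire AlphaScreen. Mean of two to three experiments in triplicate.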

Assay [2] has as its target T1, Adenosine receptor A1 (Homo sapiens). The assay is described as follows: Agonist activity at human A1 receptor expressed in CHO cells assessed as enhancement of R-PIA mediated ERK1/2 phosphorylation at 10 uM after 5 mins by Alpha-Screen assay. In short, it runs like this: as §1
The target is the same in assay [3]. As to the kind of experiment: Agonist activity at human A1 receptor expressed in CHO cells assessed as stimulation of ERK1/2 phosphorylation at 3 to 10 uM after 5 mins by Alpha-Screen assay. The essentials:
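Flp-In CHO cells stably expressing human A1R, serum-starved overnight and pretreated with 1 U/mL ADA for 30 min. Compound (3 and 10 μM) applied alone, 5 min at 37 °C. Intrinsic agonism measured as ERK1/2 phosphorylation by SureFire AlphaScreen, with 3% FBS as positive control. Two to three experiments in triplicate.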

Assay [4] has the same target. As to the kind of experiment: Positive allosteric modulation at human A1 receptor expressed in CHO cells assessed as inhibition of forskolin-stimulated cAMP accumulation after 30 mins by Alpha-Screen assay. In short, it runs like this:
(§2)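 Serum-starved CHO-FlpIn hA1R cells were preincubated 30 min in phenol red-free DMEM with 0.1% BSA, 1 U/mL ADA and 500 μM IBMX. They were then treated with 10 μM forskolin plus R-PIA and/or modulator for 30 min at 37 °C, and cAMP was read by AlphaScreen. Data were normalized to 10 μM forskolin and fitted to an operational model of allosterism. Three experiments in duplicate.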

The target is the same in assay [5]. As to the kind of experiment: Positive allosteric modulation at human A1 receptor expressed in CHO cells assessed as enhancement of R-PIA-mediated inhibition of forskolin-stimulated cAMP accumulation after 30 mins by Alpha-Screen assay. In short, it runs like this: as §2

Regarding `Cc1ccc(C(=O)c2c(N)sc(C)c2-c2cccc(C(F)(F)F)c2)cc1`, the Activity in assay [1] came out at 86%; in assay [2], 90%.
Take `Cc1ccc(C(=O)c2c(-c3cccc(C(F)(F)F)c3)csc2N)cc1`: the Activity in assay [1] was 85%; in assay [2] it was 83%.
Turning to `Cc1ccc(C(=O)c2c(N)sc(C)c2-c2cc(C(F)(F)F)cc(C(F)(F)F)c2)cc1`, the Activity in assay [1] is 92%; in assay [2], 80%.
For the compound `Nc1scc(-c2cc(C(F)(F)F)cc(C(F)(F)F)c2)c1C(=O)c1cccc(C(F)(F)F)c1`, the Activity in assay [1] came out at 90%; in assay [2], 84%.
The corresponding values for `Cc1sc(N)c(C(=O)c2ccccc2)c1-c1cc(C(F)(F)F)cc(C(F)(F)F)c1` are 83% and 95%.
In the case of `Cc1sc(N)c(C(=O)c2ccc(Cl)cc2)c1-c1cc(C(F)(F)F)cc(C(F)(F)F)c1`, the Activity in assay [1] was determined as 84%; in assay [2] it was 88%.
For `Cc1sc(N)c(C(=O)c2ccccc2)c1-c1cccc(C(F)(F)F)c1`, the result in assay [3], in assay [4] and in assay [5] was Active. The values for the Activity in assay [1] and in assay [2] were 77% and 73%, respectively.
Turning to `Cc1sc(N)c(C(=O)c2cccc(C(F)(F)F)c2)c1-c1cc(C(F)(F)F)cc(C(F)(F)F)c1`, the Activity in assay [1] and in assay [2] was 84% each time.
With `Nc1scc(-c2cccc(C(F)(F)F)c2)c1C(=O)c1ccc(Cl)c(Cl)c1`, the Activity in assay [1] and in assay [2] was 88% in each case.
In the case of `Nc1scc(-c2cc(C(F)(F)F)cc(C(F)(F)F)c2)c1C(=O)c1ccc(Cl)c(Cl)c1`, the Activity in assay [1] and in assay [2] was 90% each time.
Consider `Cc1sc(N)c(C(=O)c2ccc(Cl)cc2)c1-c1cccc(C(F)(F)F)c1`, for which the outcome in assay [3] and in assay [5] was Active. In addition, the Activity in assay [1] and in assay [2] was 94% throughout.
Regarding `Cc1sc(N)c(C(=O)c2ccc(Cl)c(Cl)c2)c1-c1cc(C(F)(F)F)cc(C(F)(F)F)c1`, the Activity turned out to be 78% in assay [1] and 84% in assay [2].
The corresponding values for `Cc1ccc(C(=O)c2c(-c3cc(C(F)(F)F)cc(C(F)(F)F)c3)csc2N)cc1` are 86% and 87%.
As to `Cc1sc(N)c(C(=O)c2ccc(Cl)c(Cl)c2)c1-c1cccc(C(F)(F)F)c1`, the Activity in assay [1] was determined as 73%; in assay [2] it was 75%.
With `Cc1sc(N)c(C(=O)c2cccc(C(F)(F)F)c2)c1-c1cccc(C(F)(F)F)c1`, the Activity in assay [1] worked out at 90%; in assay [2], 86%.
Regarding `Nc1scc(-c2cccc(C(F)(F)F)c2)c1C(=O)c1cccc(C(F)(F)F)c1`, the Activity in assay [1] is 93%; in assay [2] it was 94%.
